Assay: Toxicity liver stage against HepG2, at 10uM
Assay type: cell-based
Set-up: test concentration 10 uM, cell line HepG2-A16-CD81EGFP
Details: human, HepG2-A16-CD81EGFP cells; read-out: INHIBITION
How it was run: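 Uninfected HepG2-A16-CD81EGFP cells, 3 × 10^3 per well, 1536-well, plated on prespotted compound at 10 μM final, parasite-free screening media added to match infected plates; puromycin 10 μM positive, DMSO 0.5% negative; run in parallel with 48 h PbLuc assay at 37 °C, 5% CO2; viability by CellTiter-Glo luminescence, normalized to controls.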

Structure (SMILES)	cytotoxicity at 10 µM [%]
Cn1ncc2c1CCCN(C(=O)C1CCCC1)C2	4.13
CCNC(=O)c1cn(C(C)(C)C)c2ncccc12	-1.28
O=C(O)CN1CCC(c2ccccc2)C1 (stereo unspecified)	1.67
Cn1cccc1C(O)CNC(=O)c1ccc(F)c(F)c1 (stereo unspecified)	-1.29
CC(C)Nc1nc(N2CCCC2)nc2c1CN(C)CC2	-0.376
CCS(=O)(=O)N1C[C@H](c2nc(C)no2)C[C@H]2OCC[C@H]21	-119
Cc1ccc(C(=O)N2C[C@@H]3C[C@@H](c4nnc(C5CC5)o4)O[C@@H]3C2)s1	-133
Cc1oc(-c2nc(C#N)c(NCC(C)C)o2)cc1S(=O)(=O)N1CCCC1	13.1
CCn1cc(Cl)c(C(=O)NCCOC)n1	7.05
CS(=O)(=O)Nc1ccn(Cc2cccc(Cl)c2)n1	8.66
COC(=O)C1=C(C)N=C2SCC(=O)N2C1c1cnn(C)c1C (stereo unspecified)	4.01
O=C(Cn1cc(C(=O)O)cn1)Nc1c(Cl)cccc1Cl	1.57
COc1c(Br)c(CC2CC(CO)=NO2)c(OC)c2c1OCO2 (stereo unspecified)	6.36
c1cc(C2CCN(c3cnccn3)CC2)ncn1	2.64
CC(C)c1nnc(NC(=O)N(C)Cc2ccc(C(N)=O)cc2)s1	12
CCOCC(=O)Nc1nccn1Cc1ccccc1Cl	-0.678
CCOc1nnc(CN2CCCC(c3nc4ccccc4[nH]3)C2)s1 (stereo unspecified)	14.6
CN(CC(=O)Nc1cc(-n2nnnc2C2CC2)ccc1F)C1CCC1	8.83
COc1cccc(C(CO)NC(=O)Cc2ccc(F)c(Br)c2)c1 (stereo unspecified)	8.44
COCCS(=O)(=O)N(Cc1cscn1)c1ccccc1	-3.3
Cc1ccc(-c2noc(CCC(=O)NC(C)Cn3cccn3)n2)cc1 (stereo unspecified)	8.41
O=C(NCCCO)NCCc1cc(F)ccc1F	2.37
O=C(NCCN1CCCCCC1=O)NCc1ccc(Cl)s1	-1.08

Structure (SMILES)	cytotoxicity at 10 µM [%]
CCc1noc(CN2CCCC2C(=O)OCc2ccccc2)n1 (stereo unspecified)	-1.57
O=C(c1ccc(-n2ccnn2)cc1)N(CC1CC1)c1cccnc1	22.5
CN(CCOc1ccc(C#N)cc1)CC1CCS(=O)(=O)C1 (stereo unspecified)	-6.94
Cn1cc(CNC2CCc3ncnn3C2)c(-c2ccncc2)n1 (stereo unspecified)	-8.55
COCCC1(CNC(=O)Nc2ccc(-n3cccn3)cc2)CCC1	-2.75
Cc1ccc(CN(C)C(=O)CCNS(=O)(=O)c2cccnc2)cc1	-10.6
CCS(=O)(=O)NCCNC(=O)c1cnc(-c2ccccc2)nc1	13.8
Cc1cccc(C(=O)N2CCN(S(C)(=O)=O)[C@@H](C)C2)c1Cl	5.58
O=C(C(CNCc1cccnc1)c1ccccc1)N1CCOCC1 (stereo unspecified)	2.49
COCCN(Cc1ccccc1)c1cc(C)ncn1	7.41
Cc1cnn(CCNCC(=O)NC2(C#N)CCCC2)c1	-13.2
FC(F)Sc1ccc(NCc2nnc(C3CC3)o2)cc1	14.7
CCc1cc(CNC(=O)C2CCCN(C(=O)NCC(C)C)C2)[nH]n1 (stereo unspecified)	7.23
O=C(Nc1ccccc1OC1CCOC1)c1[nH]nc2c1CCCC2 (stereo unspecified)	0.271
COc1cccc2c1N(Cc1noc(C(C)(C)C)n1)CCC2	10.9
NC(=O)C(NC(=O)Cc1cnn(-c2ccccc2)n1)c1ccccc1 (stereo unspecified)	-3.05
CCn1cc(CNc2ccc(F)c(N3CCCS3(=O)=O)c2)cn1	-17
CCCN1CCCN(CCCOc2cccc(C#N)c2)CC1	18
Cc1cc(C)c2c(c1)C(NC(=O)CSc1nnc[nH]1)CCO2 (stereo unspecified)	-3.91
O=C(NCCNc1ccc(C(F)(F)F)cn1)c1ccoc1	-2
CC(C)(CNc1cn[nH]c(=O)c1Cl)c1ccc2c(c1)OCCO2	2
N#CCc1ccc(OCC(=O)NS(=O)(=O)c2cccs2)cc1	13.6
Cc1cc(NC(=O)N2CCCC2C(=O)NC2CC2)c2ncccc2c1 (stereo unspecified)	-2.43

Structure (SMILES)	cytotoxicity at 10 µM [%]
CC(CNC(=O)NCc1ccco1)CC1(C)OCCO1 (stereo unspecified)	-7.25
NC(=O)C(NC(=O)COC1CCCCC1)c1ccccc1 (stereo unspecified)	-4.65
CN(C)S(=O)(=O)N1CCCC1C(=O)N1CCSCC1 (stereo unspecified)	6.67
Cc1cnn(CCCNC(=O)NCCC(=O)Nc2ccccc2)c1	2.72
CC(NC(=O)NCCCN1CCCC1=O)c1ccc(Cl)s1 (stereo unspecified)	-8.28
CCO[C@@H]1CC[C@H]2[C@H]1OCCN2C(=O)c1nn(C)c2ccccc12	-2.69
CCOCC1CN(c2ncccn2)Cc2cnn(CC3CCOCC3)c21 (stereo unspecified)	2.97
O=C(c1cnccn1)N1C[C@@H]2CN(Cc3cccnc3)CCO[C@@H]2C1	2.89
COc1cc(N2CC[C@H](O)[C@@H]2Cc2cnn(C)c2)ncn1	1.72
COCCCN1CCN(c2ncnc3nc(C)cc(C)c23)CC1	1.54
Cc1nc(CN(C)Cc2nc(-c3ccncc3)no2)co1	-0.187
CCCc1nnc(NCCc2noc(C3CCCC3)n2)o1	20.2
COC(=O)c1ccc2ccn(CC3COCCO3)c(=O)c2c1 (stereo unspecified)	3.26
Cn1nc(CN2CCCCC(N)C2)c2c(Cl)cccc21 (stereo unspecified)	-5.99
CN(Cc1nc(-c2ccccc2)no1)C(=O)CNS(C)(=O)=O	0.0773
COCCCC1CCCCN1Cc1cc(F)ccc1-n1cccn1 (stereo unspecified)	-3.13
CCC[C@@H]1CN(Cc2nnc(-c3cccnc3)o2)C[C@H]1NC(C)=O	-4.89
O=C(c1cc(Cl)ccc1OC1CCN(C2CCCC2)CC1)N1CCCO1	-2.54
Cc1[nH]ccc1C(=O)N1CCC2(CC1)c1nc[nH]c1CCN2S(C)(=O)=O	6.63
Cc1c(-c2ccccc2)ncn1CCCNc1cccnc1	2.06
COc1cc(F)ccc1C(C(=O)O)N1CCN(C2CCCCC2)CC1 (stereo unspecified)	-8.93
CC(C)c1nc(N2CC[C@@H](N(C)CCc3ccccn3)[C@H](O)C2)no1	-0.662
CCOC(=O)N1CCN(C(=O)C2Cc3ccccc3CN2C)CC1 (stereo unspecified)	-19.2

Structure (SMILES)	cytotoxicity at 10 µM [%]
Clc1ccccc1CCn1ccnc1-c1cn(C2CCNCC2)nn1	0.33
CC1(C(=O)N2CCC(n3cc(C4(O)CCCC4)nn3)CC2)CCCCC1	0.68
CN(Cc1ccc(CCC(C)(C)O)cc1)Cc1cccc(O)c1	-7.43
Cc1ccc2oc(=O)n(CC(=O)N3CCC4(CC3)CN(C)C(=O)O4)c2c1	-13.8
COC[C@]1(O)CCN(Cc2ccc(N(C)C)nc2)CC1(C)C	7.63
CC(C(=O)N1CCC(c2[nH]ncc2-c2ccccc2)CC1)n1cncn1 (stereo unspecified)	-0.815
Cc1ccccc1C(C(=O)N1CCN(C(=O)c2ccc[nH]2)CC1)N(C)C (stereo unspecified)	-7.98
N[C@@H]1CC[C@@H]1NC(=O)c1ccccc1OC(F)(F)C(F)F	1.5
Cn1c(CCC(=O)N2CCCC3(CNC(=O)O3)C2)nc2cccnc21 (stereo unspecified)	2.3
Cc1ccc(S(N)(=O)=O)cc1C(=O)N1C[C@@H](CN(C)C)[C@@H](CO)C1	-0.187
COc1ccc(CN2CC3(CCNCC3)CCC2=O)c(F)c1F	10.9
Cc1ccc(F)c(OC2(C(=O)O)CCN(C(=O)c3ccncc3)CC2)c1	5.03
CN(C)c1ccc(C(=O)N2C[C@@H](CN3CCCCC3)[C@@H](CO)C2)cc1	-1.72
CCN(c1ccc(C(=O)N2CCC(C)CC2)cc1)S(=O)(=O)CC	7.36
COc1cccc(OCC2CCCN(Cc3ncc[nH]3)C2)c1 (stereo unspecified)	4.97
CCC(=O)N1CCC(Cc2nccnc2Nc2ccccn2)CC1	5.82
Fc1ccc(CN2CCCC2c2cncc(-n3ccnc3)n2)cc1 (stereo unspecified)	5.82
Cc1nc2n(n1)CC(NCc1csc(-c3ccsc3)n1)CC2 (stereo unspecified)	-0.544
Cc1cc(C(=O)NCc2ccc(N3CCN(C)CC3)nc2)c(C)s1	-8.74
CCn1ccnc1CN1CCN(CC(=O)NC2CCOCC2)CC1	-6.22
COc1c(Br)cc(Br)cc1CNC(C)Cn1cccn1 (stereo unspecified)	3.64
CCc1nc(CN2CCCN(c3nccs3)CC2)no1	-6.44
COCc1ccccc1CNc1nnc(C)c(C)c1C#N	-2.48

Structure (SMILES)	cytotoxicity at 10 µM [%]
CC1COCCN1Cc1nc(-c2cccs2)no1 (stereo unspecified)	-7.79
CN(C)c1cc(C(=O)N2CCCC(n3cccn3)C2)ccn1 (stereo unspecified)	-0.781
CN(C)c1cc(C(=O)N2CCN(c3cnccn3)CC2)ccn1	-7.64
OC(COc1ccc(F)cc1)CN1CCC(Cn2cccn2)CC1 (stereo unspecified)	-9.07
CCn1cnnc1CNC(=O)N1CCC(Cc2cccnc2)CC1	4.38
CN(C)CC1COCCN1C(=O)c1ccccc1C(=O)c1ccccc1 (stereo unspecified)	1.12
COc1ccc(CN2CCc3nnc(COCCN(C)C)n3CC2)cc1	4.5
O=C(c1ccco1)N1C[C@@H]2OCCN(c3ncccn3)[C@@H]2C1	6.4
CO[C@@H]1CCN(Cc2c(C)noc2C)[C@@H]2CN(Cc3cccnc3)C[C@@H]21	11.9
NC(c1ccc(Cl)cc1)c1cccs1 (stereo unspecified)	-17.1
Cc1csc([C@@H]2C[C@H]3CN(c4ncc(F)cn4)C[C@H]3O2)n1	6.88
Cc1nc(CNC(C)c2cccc(N3CCCC3=O)c2)cs1 (stereo unspecified)	5.01
Cc1ccoc1C(=O)N1CCO[C@H]2[C@H](OCCN(C)C)CC[C@@H]21	-5.88
Cn1ccc(C(=O)N2CCC3(CCN3c3ncccn3)C2)n1 (stereo unspecified)	9.41
N#Cc1cccc(CN2CC[C@@H]3[C@@H]2CC(=O)N3Cc2cccnc2)c1	5.2
CO[C@H]1CC[C@H]2[C@H]1OCCN2Cc1ccc(F)c(F)c1	22.3
CC(C)NC(=O)N1Cc2nccn2CC(COc2cccnc2)C1 (stereo unspecified)	7.77
Cn1cc(CN2CCCC3(CCN(c4nncs4)C3)C2)cn1 (stereo unspecified)	5.41
CSc1ncccc1C(=O)N1C[C@@H]2CC[C@H]1CN(CC(=O)N(C)C)C2	2.9

— ChEMBL document CHEMBL4513216, “Probing the Open Global Health Chemical Diversity Library for Multistage-Active Starting Points for Next-Generation Antimalarials” (ACS Infect Dis, 2020)
